Source: PubChem BioAssay (several laboratories)
CendR NRP1 mod = modulators of CendR peptide binding to human neuropilin-1. O14786. FAM-RPARPAR peptide binding to NRP-1, fluorescence polarization. inhibition, % at 25 µM. actives 0.85% (n = 360,000). AID 602438;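 active means inhibition or corrected inhibition above about 18%, plus a signal ratio from 0.5 to 1.5, limit read from the data, passing the limit was not always enough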
aDG glyco up = alpha-DG glycosylation activation; actives 0.22% (n = 360,000); Pro5-aDG cells, alpha-DG glycosylation AlphaScreen (IIH6); 0% Pro5, 100% B10-LARGE cell signal; activation, % at 10 µM;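 active means activation of at least 8% versus controls, or a plate z-score of at least 8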;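 further: Pro5 are CHO cells carrying HIG-tagged alpha-DG that lacks glycosylation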
DDE Tn6 FP inh = DD(E)-Tn6 binding inhibition, primary FP screen; P02675; Fibrin DD(E) TRITC-Tn6 fluorescence polarization displacement; inhibition, % at 8.3 µM; actives 0.21% (n = 370,000); AID 720509;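 active means inhibition above a per-campaign cutoff: mean of compounds within control limits plus 3 SD, cut at about 15% in these data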;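 further: 0% = median of all compound wells on the plate and 100% = blocking peptide control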
Target sequence (P02675 whole entry, looked up): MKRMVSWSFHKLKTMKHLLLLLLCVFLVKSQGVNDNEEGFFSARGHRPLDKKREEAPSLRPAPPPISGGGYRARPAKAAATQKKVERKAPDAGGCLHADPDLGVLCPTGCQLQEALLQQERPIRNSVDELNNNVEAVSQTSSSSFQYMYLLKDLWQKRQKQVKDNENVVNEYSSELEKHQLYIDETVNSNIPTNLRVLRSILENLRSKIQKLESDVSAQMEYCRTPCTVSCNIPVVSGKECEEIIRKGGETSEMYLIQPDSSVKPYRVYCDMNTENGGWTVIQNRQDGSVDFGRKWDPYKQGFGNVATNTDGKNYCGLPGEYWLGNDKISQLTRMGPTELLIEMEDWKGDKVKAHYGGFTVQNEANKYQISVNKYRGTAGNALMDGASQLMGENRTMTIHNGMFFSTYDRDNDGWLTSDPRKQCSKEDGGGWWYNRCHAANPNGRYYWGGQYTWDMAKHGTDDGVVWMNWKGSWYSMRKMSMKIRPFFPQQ
Tn7 DDE FP = DD(E)-Tn7 binding inhibition, primary FP screen | inhibition, % at 8.3 µM | FP displacement of FITC-Tn7 peptide from fibrin DD(E); 0% = median of compound wells per plate | actives 0.13% (n = 370,000) | AID 720508;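 active means inhibition above the mean of compounds falling within the control limits plus 3 SD of them, cut at about 14% in these data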;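 further: 0% = plate median of compound wells and 100% = 10 µM Aha-Tn7 peptide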
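Assay system: Human fibrin DD(E) protein | Medium: Tris buffer with calcium and detergent, pH 7.8 | Reagent: 0.1 µM fluorescent Tn7 | Compound dosing: Single point at 8.3 µM | Times: 10 min preincubation, 3 h with tracer, room temperature | Detection: Fluorescence polarization of the labelled Tn7 tracer | Controls: Aha-Tn7 high control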
Starred values were filed as active, the others as inactive; nt = no result shown; + = active, no number. Sampled rows, rich in hits. Any-hit rate of the full collection: about 1.3%.

SMILES	CendR NRP1 mod	aDG glyco up	DDE Tn6 FP inh	Tn7 DDE FP
CN(C)c1ccc(/C=C/c2ccc3c4ccccc4ccc3[n+]2-c2ccccc2)cc1	-78	-1	+	9
O=C(NC1CCCC1)[C@@H]1CCCN1C(=O)[C@@H](NS(=O)(=O)c1ccc(F)cc1F)c1ccccc1	nt	nt	-5	2
Cc1c(Cl)c(C(F)(F)F)nn1CC(=O)NN	-4	0	-11	1
C=C1C[C@@]23CCC4[C@@](C)(CCC[C@@]4(C)C(=O)O)C2CC[C@]1(O)C3 (some centres not stated)	32*	0	7	-7
COc1cc(CN2CCN(Cc3ccc(SC)cc3)CC2)cc(OC)c1O	23*	0	1	-10
CCC1OC2(C)OC(=N)C1(C#N)C(C#N)(C#N)C2c1ccccc1 (configuration not stated)	-15	0	1	2
Cc1ccc(S(=O)(=O)N2CCC(=O)N(C(COCc3cccc(C)c3)C(C)C)CC2)cc1 (configuration not stated)	24*	0	-2	-4
Cc1cccc(C)c1Nc1nnc(SCC(=O)Nc2cc(S(=O)(=O)N3CCCCC3)ccc2Cl)s1	26*	0	-6	5
CCn1c(=O)c(CCC(=O)NCCN2CCOCC2)c(C)c2c(C)nn(-c3cccc(C)c3)c21	28*	0	3	8
CCN(CC)CCN1C(=O)c2cccc3cc(N)cc(c23)C1=O	60	0	4	1
O=C(NCc1ccccn1)C1CCN(C2CCN(Cc3cccc(F)c3)CC2)CC1	23*	0	-3	-6
O=C(CC1(O)C(=O)Nc2cc(Cl)cc(Cl)c21)c1ccccc1O (configuration not stated)	43*	1	-1	4
CNc1nc(N)c([N+](=O)[O-])c(Nc2cccc(Br)c2)n1	nt	nt	-1	-3
COc1cc(N(C)C)ccc1[C@]1(O)C(=O)N(C)c2ccc(Br)cc21	-1	0	-4	2
COc1ccc(NC(=O)Cn2nnc(C(=O)Nc3ccccc3C)c2N)cc1	19*	0	13	1
CC(=O)N1CCc2cc(S(=O)(=O)NCCC(=O)NCCc3ccccc3)ccc21	8	0	8	-3
Cc1cc2nc(-c3ccccc3)c(Cc3cccc(Cl)c3)n2c(C)c1Br	-11	0	6	6
Cc1ccc(S(=O)(=O)Nc2nc3ccccc3nc2NCc2ccco2)cc1	-64	0	44*	2
C=C1c2ccccc2S(=O)(=O)N(Cc2ccccc2)C1COCc1ccccc1 (configuration not stated)	28*	0	0	2
O=C(NCC1CCCO1)c1ccc(COc2ccc(F)cc2)o1 (configuration not stated)	2	0	1	8
CCOc1ccc(S(=O)(=O)N2CCN(C(=O)c3sccc3C)CC2)cc1	27*	1	7	-2
CCn1c(SCc2ccc(C(C)(C)C)cc2)nnc1-c1ccc(C(C)(C)C)cc1	nt	nt	-7	-2
Cc1ccc(S(=O)(=O)N2CCCCC2)cc1NC(=O)Nc1ccc(Cl)cc1Cl	3	1	0	9
C=C1CCN([C@@H](CC(C)C)C(=O)NCc2ccccc2)S(=O)(=O)c2ccccc21	27*	0	0	5
COCCCNC(=O)C[C@H]1C[C@@]2(C(=O)OC)C(=C[C@H](C(C)C)O[C@@H]2C2CC2)N(Cc2cccc3ccccc23)C1=O	nt	nt	-3	2
SMILES	CendR NRP1 mod	aDG glyco up	DDE Tn6 FP inh	Tn7 DDE FP
COCCNc1nc(NCc2cccs2)nc2ccsc12	10	1	1	8
CCN(CC)C(=O)C1CCCN(C(=O)Nc2ccc3nsnc3c2)C1 (configuration not stated)	34*	0	8	-1
O=C(Nc1cc(C(F)(F)F)ccc1N1CCCC1)C1CC(=O)N(Cc2ccccc2)C1 (configuration not stated)	24*	0	-3	1
C[C@@H](NC(=O)c1nc[nH]c1C(=O)NCCCCCNC(=O)OC(C)(C)C)c1ccccc1	7	1	-13	3
COc1ccc(-c2c(Cc3ccccc3)nc(NC(=O)c3ccccc3)n2C)cc1	nt	nt	1	3
O=C(NCc1ccncc1)C1Cc2c(-c3ccccc3Oc3ccccc3)ccnc2O1 (configuration not stated)	-3	1	-11	-1
CCOC(=O)C1=C(C(=O)OCC)C2N(Cc3ccc(Br)cc3)c3ccccc3[C@@]23C[C@@H](C(=O)OC)N(S(=O)(=O)c2ccc(F)cc2)C3=N1 (some centres not stated)	nt	nt	-3	2
O=C(CSc1nnc(Cc2ccccc2)n1Cc1ccccc1)NCc1ccco1	30*	0	1	2
CCCn1nc([N+](=O)[O-])c(C(C#N)c2nc3ccccc3s2)c(Cl)c1=O (configuration not stated)	34*	0	5	0
CCOC(=O)N1CCN(C(=O)COC(=O)c2oc3ccc(OC)cc3c2C)CC1	23*	0	-4	-4
COc1cccc(C(=O)N[C@H](C(=O)N2CCC[C@H]2C(=O)NC2CCCC2)c2ccccc2)c1	nt	nt	1	2
CC(C)n1c2ccccc2c2cc([N+](=O)[O-])ccc21	-16	0	-4	0
O=C(CN(C(=O)CNC(=O)c1ccco1)c1ccc2c(c1)OCCO2)NC1CCCC1	21*	0	7	12
C[C@H](CO)N1C[C@H](C)[C@@H](CN(C)Cc2ccc(C(=O)O)cc2)Oc2c(NC(=O)Cc3ccccc3)cccc2C1=O	30*	0	-8	-1
COc1cc(/C=N/NC(=O)c2ccc(NC(=O)C3CC3)cc2)ccc1OC(C)=O	27*	0	-7	-2
O=C(NNS(=O)(=O)c1ccc(F)cc1)C1CCN(Cc2cccc(F)c2)CC1	18	0	0	-1
Cc1ccc(OCCC(=O)OCC(=O)NCCc2ccccc2)cc1	27*	0	-2	2
c1cc(-c2nnc3n2N=C(c2ccc4c(c2)OCO4)CS3)ccn1	nt	nt	1	1
O=C(CNC(=S)N(CCCN1CCOCC1)Cc1cccs1)NCc1ccccc1	34*	0	-4	4
Cc1ccc(F)c(S(=O)(=O)NC(=O)C2(C)CCN2C(=O)c2ccc(C3CCCCC3)cc2)c1 (configuration not stated)	26*	0	-6	-1
COc1ccccc1Cc1c(-c2cccc(Cl)c2)nc2c3ccccc3ccn12	nt	nt	2	4
N/C(=N\OC(=O)COc1ccc(Cl)cc1Cl)c1ccccn1	-5	1	2	1
CCN1CCN(CC2CC3C=CC2C3)CC1 (configuration not stated)	31*	0	-3	-9
COc1ccc(N2C(=O)CCC(C(=O)NCc3ccccn3)C2c2ccc(OC)c(OC)c2)cc1 (configuration not stated)	22*	0	-6	5
O=c1oc(/C=C/c2ccccc2)nc2sc3c(c12)CCC3	25*	0	6	7
